Measured values as given in ChEMBL document CHEMBL5532690, “Antitubercular activity of 2-mercaptobenzothiazole derivatives targeting Mycobacterium tuberculosis type II NADH dehydrogenase” (RSC Med Chem, 2024).
≈ marks a conversion by molar mass, not a printed value. Calls of active or inactive are those of the source. The rule behind the calls is not given here.

Columns and labels:
[1] = Selectivity index, ratio of CC50 for cytotoxicity against human HepG2 cells to MIC90 for antitubercular activity against Mycobacterium tuberculosis; type: toxicity, cell-based; conditions: read-out: Selectivity Index
How it was run: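 Selectivity index calculated as HepG2 MTT CC50 divided by MIC90.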

[2] = Cytotoxicity against human HepG2 cells assessed as reduction in cell viability by MTT assay; type: toxicity, cell-based
How it was run: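 HepG2 cells in DMEM with 10% FBS, streptomycin, penicillin, 10 mM HEPES and 2 mM L-glutamine were seeded at 1 × 10^4 cells/well and incubated for 24 h (37 °C, 5% CO2). […] two-fold dilutions spanning 1000–0.48 μg ml−1 were applied. MTT (2.5 mg ml−1 in PBS) was added; formazan was dissolved in DMSO and read at 570 nm. CC50 = 50% viability loss. Triplicates.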

[3] = tested on: Mycobacterium tuberculosis; test: Bactericidal activity against Mycobacterium tuberculosis H37Rv mc2 6230 assessed as reduction in bacterial load measured after 5 days; type: functional, organism-based; conditions: time 5.0 day
How it was run: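 Mid-log bacilli in supplemented 7H9 were adjusted to OD600 0.005 and exposed to a range of concentrations for 5 days at 37 °C. Cultures were 10-fold serially diluted and spotted on 7H10 agar, which was incubated for 3–4 weeks for CFU counts. MBC90 was a 90% fall from the initial inoculum. Triplicates; Student's t-test.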

[4] = tested on: Mycobacterium tuberculosis; test: Antitubercular activity against Mycobacterium tuberculosis H37Rv mc2 6230 assessed as inhibition of intracellular ATP synthesis incubated for 24 hrs by BacTiter-Glo microbial cell viability assay; type: functional, organism-based; conditions: H37Rv mc2 6230, 24 h
How it was run: (§1)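 Mid-log cultures were adjusted to OD600 0.05 and exposed to compounds at 37 °C for 24 h. BacTiter-Glo reagent was then added for 12 min and luminescence was read. H37Ra and BCG were grown in 7H9 with glycerol, Tween 80 and ADS. mc2 6230 was grown with tyloxapol plus methionine, leucine, arginine and pantothenate. Values are the mean of triplicates.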

[5] = tested on: Mycobacterium tuberculosis; test: Antitubercular activity against Mycobacterium tuberculosis H37Rv mc2 6230 measured after 10 days by liquid broth microdilution assay; type: functional; conditions: H37Rv mc2 6230, 240 h, time 10 day
How it was run: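 Broth microdilution in 7H9 with glycerol, ADS and 0.05% tyloxapol, supplemented with L-methionine, L-leucine (50 mg L−1 each), L-arginine (200 mg L−1) and D-pantothenate (24 mg L−1). Inoculum was diluted to OD600 0.005 (1.0 × 10^6 CFU ml−1) and added to two-fold serial dilutions. After 10 days at 37 °C, MIC was the lowest concentration without visible turbidity.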

[6] = tested on: Mycobacterium tuberculosis; test: Antitubercular activity against Mycobacterium tuberculosis H37Ra assessed as inhibition of intracellular ATP synthesis incubated for 24 hrs by BacTiter-Glo microbial cell viability assay; type: functional, organism-based; how it was run: as §1
[7] = tested on: Mycobacterium tuberculosis; test: Bactericidal activity against Mycobacterium tuberculosis H37Rv mc2 6230 assessed as reduction in bacterial load at 4 times MIC measured after 5 days; type: functional, organism-based; conditions: time 5.0 day
[8] = tested on: Mycobacterium tuberculosis; test: Antitubercular activity against Mycobacterium tuberculosis H37Ra measured after 10 days by liquid broth microdilution assay; type: functional; conditions: 240 h, time 10 day
How it was run: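 Broth microdilution in 7H9 with 0.2% glycerol, 0.05% Tween 80 and 10% ADS. Mid-log cultures (OD600 0.4–0.6) were diluted to OD600 0.005 (1.0 × 10^6 CFU ml−1) and added to two-fold serial compound dilutions. Plates were incubated at 37 °C for 10 days and read visually. MIC was the lowest concentration with no turbidity.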

Structure (SMILES)	selectivity ratio [1]	CC50 [2] [µg/mL]	Activity [3]	IC50 [4] [µg/mL]	MIC90 [5] [µg/mL]	IC50 [6] [µg/mL]	Activity [7]	MIC90 [8] [µg/mL]
Cc1cc(C)c2nc(SCC(=O)NC3CCCCC3)sc2c1	15.4	247 (≈ 739 µM)	Dose-Dependent Effect	16.3 (≈ 48.7 µM)	8 (≈ 23.9 µM)	16.3 (≈ 48.7 µM)	Active	8 (≈ 23.9 µM)
O=C(CSc1nc2ccc(OC(F)(F)F)cc2s1)NC1CCCCC1				66.2 (≈ 170 µM)	32 (≈ 82 µM)	23.4 (≈ 59.9 µM)		64 (≈ 164 µM)
O=C(CSc1nc2ccc([N+](=O)[O-])cc2s1)NC1CCCCC1				24.4 (≈ 69.6 µM)	16 (≈ 45.5 µM)	36.3 (≈ 103 µM)		16 (≈ 45.5 µM)
CC/C(=C(\c1ccccc1)c1ccc(OCCN(C)C)cc1)c1ccccc1 [TAMOXIFEN]		6.15 (≈ 16.6 µM)						
NNC(=O)c1ccncc1 [ISONIAZID]					0.06 (≈ 0.438 µM)			0.015 (≈ 0.109 µM)
O=C(CSc1nc2ccccc2c(=O)[nH]1)NC1CCCCC1	391	48.8 (≈ 154 µM)		2.23 (≈ 7.01 µM)	0.5 (≈ 1.58 µM)	8.55 (≈ 26.9 µM)		0.5 (≈ 1.58 µM)
Cc1ccc2nc(SCC(=O)NC3CCCCC3)sc2c1				34.9 (≈ 109 µM)	32 (≈ 99.8 µM)	14.1 (≈ 43.9 µM)		32 (≈ 99.8 µM)
O=C(CSc1nc2ccc(Br)cc2s1)NC1CCCCC1				49.8 (≈ 129 µM)	32 (≈ 83 µM)	34.4 (≈ 89.2 µM)		64 (≈ 166 µM)
O=C(CSc1nc2c(Br)cc(C(F)(F)F)cc2s1)NC1CCCCC1				56 (≈ 124 µM)	64 (≈ 141 µM)	25.7 (≈ 56.7 µM)		64 (≈ 141 µM)
C=C(C)[C@H]1Cc2c(ccc3c2O[C@@H]2COc4cc(OC)c(OC)cc4[C@@H]2C3=O)O1 [ROTENONE]					> 64			> 64
O=C(CSc1nc2c(Br)cc(OC(F)(F)F)cc2s1)NC1CCCCC1				35.8 (≈ 76.3 µM)	128 (≈ 273 µM)	36.6 (≈ 77.9 µM)		128 (≈ 273 µM)
O=C(CSc1nc2ccc(C(F)(F)F)cc2s1)NC1CCCCC1				51 (≈ 136 µM)	64 (≈ 171 µM)	30.9 (≈ 82.5 µM)		32 (≈ 85.5 µM)
CC(C)c1ccc2nc(SCC(=O)NC3CCCCC3)sc2c1	26.5	423 (≈ 1210 µM)	Dose-Dependent Effect	9.35 (≈ 26.8 µM)	4 (≈ 11.5 µM)	9.35 (≈ 26.8 µM)	Active	4 (≈ 11.5 µM)
O=C(CSc1nc2c(ccc3ccccc32)s1)NC1CCCCC1				33 (≈ 92.5 µM)	128 (≈ 359 µM)	36.6 (≈ 103 µM)		128 (≈ 359 µM)
O=C(CSc1nc2ccccc2s1)NC1CCCCC1				40.6 (≈ 133 µM)	64 (≈ 209 µM)	26.6 (≈ 86.9 µM)		64 (≈ 209 µM)
O=C(CSc1nc2ccc(F)cc2s1)NC1CCCCC1				56.9 (≈ 175 µM)	4 (≈ 12.3 µM)	36.5 (≈ 113 µM)		16 (≈ 49.3 µM)
O=C(CSc1nc2ccc(Cl)cc2s1)NC1CCCCC1				38.2 (≈ 112 µM)	16 (≈ 46.9 µM)	48.6 (≈ 143 µM)		32 (≈ 93.9 µM)
CO[C@H]1/C=C/O[C@@]2(C)Oc3c(C)c(O)c4c(O)c(c(/C=N/N5CCN(C)CC5)c(O)c4c3C2=O)NC(=O)/C(C)=C\C=C\[C@H](C)[C@H](O)[C@@H](C)[C@@H](O)[C@@H](C)[C@H](OC(C)=O)[C@@H]1C [RIFAMPIN]					0.03 (≈ 0.0365 µM)			0.015 (≈ 0.0182 µM)
CC(C)/N=c1\cc2n(-c3ccc(Cl)cc3)c3ccccc3nc-2cc1Nc1ccc(Cl)cc1 [CLOFAZIMINE]	223	49 (≈ 104 µM)			0.25 (≈ 0.528 µM)			0.25 (≈ 0.528 µM)
O=C(CSc1nc2c(Br)cc(F)cc2s1)NC1CCCCC1	5.58	89.4 (≈ 222 µM)	Dose-Dependent Effect	14.7 (≈ 36.4 µM)	8 (≈ 19.8 µM)	18.7 (≈ 46.3 µM)	Active	8 (≈ 19.8 µM)
